Experiments:
Adenosine receptor A1 [1] = target: T1, Adenosine receptor A1 (Homo sapiens, UniProt P30542); assay: Displacement of […] from human adenosine A1 receptor expressed in CHO cells by scintillation counting; format: cell-based
T1 sequence (P30542 whole entry): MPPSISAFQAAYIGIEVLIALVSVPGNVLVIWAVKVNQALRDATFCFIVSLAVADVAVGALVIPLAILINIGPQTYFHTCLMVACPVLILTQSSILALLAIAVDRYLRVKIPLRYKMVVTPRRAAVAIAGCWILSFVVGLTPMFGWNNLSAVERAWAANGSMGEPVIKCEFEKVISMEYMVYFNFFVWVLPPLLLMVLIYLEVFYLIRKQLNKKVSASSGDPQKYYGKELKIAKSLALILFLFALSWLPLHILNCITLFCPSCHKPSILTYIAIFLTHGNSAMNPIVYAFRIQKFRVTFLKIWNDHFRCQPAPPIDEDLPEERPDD
Outline: (§1)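 Equilibrium competition in 50 mM Tris HCl pH 7.4 with 0.8 IU/mL adenosine deaminase and 1.6 nM [3H]DPCPX. Increasing ligand concentrations ± 10 μM PD81,723. CHO-hA1 membranes (10 μg protein) incubated 1 h at 25 °C. GF/B filtration, scintillation counting. Nonspecific binding defined with 10 μM CPA. High- and low-affinity Ki taken from biphasic curves.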

Adenosine receptor A1 [2] = target: T1, Adenosine receptor A1; assay: Displacement of […] from human adenosine A1 receptor expressed in CHO cells by scintillation counting in presence of 10 uM allosteric modulator PD-81723; format: cell-based; outline: as §1
[3] = target: T2, Adenosine receptor A1 (Homo sapiens) (UniProt P30542); assay: Displacement of […] from human adenosine A1 receptor expressed in CHO cells by scintillation counting relative to control; format: cell-based; parameters: concentration or dose not given beside the values; outline: as §1
T2 sequence (whole entry): T1 sequence (P30542 whole entry)

[4] = target: T2, Adenosine receptor A1 (Homo sapiens); assay: Displacement of [3H]CCPA from human adenosine A1 receptor expressed in CHO cells by scintillation counting relative to control; format: cell-based
Outline: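 Filtration and scintillation counting. Nonspecific binding defined with 10 μM CPA. pKi and maximal displacement given as percent of specific binding. pKi compared by one-way ANOVA with Bonferroni test.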

Adenosine receptor A1 [5] = target: T1, Adenosine receptor A1; assay: Agonist activity at human adenosine A1 receptor expressed in CHO cells assessed as [35S]GTPgammaS binding by scintillation counting in presence of 10 uM allosteric modulator PD-81723; format: functional, cell-based
Outline: (§2)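 CHO-hA1 membranes (5 μg protein) preincubated 30 min at 25 °C in 50 mM Tris, 100 mM NaCl, 10 mM MgCl, pH 7.4 with 3 μM GDP and a concentration range of agonist, with or without 10 μM PD81,723. 0.3 nM (final) [35S]GTPγS then added for 45 min at 25 °C. Filtration, washing, scintillation counting. Emax given as percent of maximal stimulation by the reference agonist. Control and PD81,723 pEC50 compared to give fold shift.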

Adenosine receptor A1 [6] = target: T1, Adenosine receptor A1; assay: Displacement of […] from human adenosine A1 receptor expressed in CHO cells at low affinity site by scintillation counting; format: cell-based; outline: as §1
Adenosine receptor A1 [7] = target: T1, Adenosine receptor A1; assay: Agonist activity at human adenosine A1 receptor expressed in CHO cells assessed as stimulation of ERK1/2 phosphorylation in presence of 10 uM allosteric modulator PD-81723; format: functional, cell-based
Outline: (§3)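 Intact CHO-hA1 cells seeded at 40 000/well. After 6 h, washed and serum-starved in DMEM for 14 h. Pretreated 30 min with 0.8 IU/mL adenosine deaminase, then stimulated 5 min with compound ± 10 μM PD81,723. Lysed; phospho-ERK1/2 read by AlphaScreen SureFire after ≥3 h dark incubation at room temperature. Emax given as percent of the reference agonist. Mean ± SEM of ≥3 experiments. Fold shift in pEC50 versus control.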

Adenosine receptor A1 [8] = target: T1, Adenosine receptor A1; assay: Agonist activity at human adenosine A1 receptor expressed in CHO cells assessed as [35S]GTPgammaS binding by scintillation counting; format: functional, cell-based; outline: as §2
Adenosine receptor A1 [9] = target: T1, Adenosine receptor A1; assay: Agonist activity at human adenosine A1 receptor expressed in CHO cells assessed as stimulation of ERK1/2 phosphorylation; format: functional, cell-based; outline: as §3
Adenosine receptor A1 [10] = target: T1, Adenosine receptor A1; assay: Displacement of […] from human adenosine A1 receptor expressed in CHO cells at high affinity site by scintillation counting; format: cell-based; outline: as §1
[11] = target: T2, Adenosine receptor A1 (Homo sapiens); assay: Agonist activity at human adenosine A1 receptor expressed in CHO cells assessed as stimulation of ERK1/2 phosphorylation relative to control; format: functional, cell-based; outline: as §3
[12] = target: T2, Adenosine receptor A1 (Homo sapiens); assay: Selectivity ratio of EC50 for human adenosine A1 receptor to EC50 for human adenosine A1 receptor in presence of 10 uM allosteric modulator PD-81723; outline: as §2
[13] = target: T2, Adenosine receptor A1 (Homo sapiens); assay: Agonist activity at human adenosine A1 receptor expressed in CHO cells assessed as stimulation of ERK1/2 phosphorylation in presence of 10 uM allosteric modulator PD-81723 relative to control; format: functional, cell-based; outline: as §3
[14] = target: T2, Adenosine receptor A1 (Homo sapiens); assay: Agonist activity at human adenosine A1 receptor expressed in CHO cells assessed as [35S]GTPgammaS binding by scintillation counting in presence of 10 uM allosteric modulator PD-81723 relative to control; format: functional, cell-based; outline: as §2
[15] = target: T2, Adenosine receptor A1 (Homo sapiens); assay: Agonist activity at human adenosine A1 receptor expressed in CHO cells assessed as [35S]GTPgammaS binding by scintillation counting relative to control; format: functional, cell-based; outline: as §2
[16] = target: T2, Adenosine receptor A1 (Homo sapiens); assay: Selectivity ratio of EC50 for human adenosine A1 receptor-mediated ERK1/2 phosphorylation to EC50 for human adenosine A1 receptor-mediated ERK1/2 phosphorylation in presence of 10 uM allosteric modulator PD-81723 assessed as; outline: as §3
Adenosine receptor A1 [17] = target: T1, Adenosine receptor A1; assay: Enhancement of [3H]CCPA binding to human adenosine A1 receptor expressed in CHO cells by scintillation counting

Structure (SMILES) | Ki (Adenosine receptor A1 [1]; read-out: Ki) | Ki (Adenosine receptor A1 [2]; read-out: Ki) | Activity [3] | Emax [4] | Ki (Adenosine receptor A1 [1]; read-out: pKi (converted)) | Ki (Adenosine receptor A1 [2]; read-out: pKi (converted)) | other results
Nc1sc2c(c1C(=O)c1ccc(Cl)c(Cl)c1)CCN(CCCCCCCCOc1ccc(Nc3ncnc4c3ncn4[C@@H]3O[C@H](CO)[C@@H](O)[C@H]3O)cc1)C2 | 836 nM | 591 nM | 65% |  | 776 nM | 457 nM | 
Nc1sc2c(c1C(=O)c1ccc(Cl)c(Cl)c1)CCN(CCCCOc1ccc(Nc3ncnc4c3ncn4[C@@H]3O[C@H](CO)[C@@H](O)[C@H]3O)cc1)C2 | 618 nM | 313 nM | 100% |  |  |  | 
Nc1sc2c(c1C(=O)c1ccc(Cl)c(Cl)c1)CCN(CCCCCOc1ccc(Nc3ncnc4c3ncn4[C@@H]3O[C@H](CO)[C@@H](O)[C@H]3O)cc1)C2 | 219 nM | 114 nM | 100% | 97% | 214 nM | 110 nM | EC50 (Adenosine receptor A1 [5]; read-out: EC50): 52 nM; EC50 (Adenosine receptor A1 [7]; read-out: EC50): 89 nM; EC50 (Adenosine receptor A1 [8]; read-out: EC50): 273 nM; EC50 (Adenosine receptor A1 [8]; read-out: pEC50 (converted)): 269 nM; EC50 (Adenosine receptor A1 [9]; read-out: EC50): 156 nM; EC50 (Adenosine receptor A1 [9]; read-out: pEC50 (converted)): 151 nM; Emax [11]: 114%; Ratio EC50 [12]: 5.2; Emax [13]: 131%; Emax [14]: 97%; Emax [15]: 110%; Ratio EC50 [16]: 1.8
Nc1sc2c(c1C(=O)c1ccc(Cl)c(Cl)c1)CCN(CCCOc1ccc([N+](=O)[O-])cc1)C2 |  |  |  | 204% |  |  | EC50 (Adenosine receptor A1 [17]): 3700 nM
Nc1sc2c(c1C(=O)c1ccc(Cl)c(Cl)c1)CCN(CCOc1ccc([N+](=O)[O-])cc1)C2 |  |  |  | 250% |  |  | EC50 (Adenosine receptor A1 [17]): 8500 nM
Nc1sc2c(c1C(=O)c1ccc(Cl)c(Cl)c1)CCN(CCCCCCCCCCOc1ccc(Nc3ncnc4c3ncn4[C@@H]3O[C@H](CO)[C@@H](O)[C@H]3O)cc1)C2 | 1470 nM | 1360 nM | 55% |  | 1260 nM | 1290 nM | 

The next lines start with results.

Ki (Adenosine receptor A1 [1]; read-out: Ki) | Ki (Adenosine receptor A1 [2]; read-out: Ki) | Activity [3] | Emax [4] | Ki (Adenosine receptor A1 [1]; read-out: pKi (converted)) | Ki (Adenosine receptor A1 [2]; read-out: pKi (converted)) | Structure (SMILES) | other results
450 nM | 347 nM | 91% |  |  |  | Nc1sc2c(c1C(=O)c1ccc(Cl)c(Cl)c1)CCN(CCCCCCCOc1ccc(Nc3ncnc4c3ncn4[C@@H]3O[C@H](CO)[C@@H](O)[C@H]3O)cc1)C2 | 
 |  |  | 140% |  |  | Cc1sc(N)c(C(=O)c2cccc(C(F)(F)F)c2)c1C | 
842 nM | 195 nM | 100% | 100% | 832 nM | 191 nM | COc1ccc(Nc2ncnc3c2ncn3[C@@H]2O[C@H](CO)[C@@H](O)[C@H]2O)cc1 | EC50 (Adenosine receptor A1 [5]; read-out: EC50): 29 nM; EC50 (Adenosine receptor A1 [5]; read-out: pEC50 (converted)): 30.2 nM; Ki (Adenosine receptor A1 [6]; read-out: Ki): 1990 nM; Ki (Adenosine receptor A1 [6]; read-out: pKi (converted)): 1860 nM; EC50 (Adenosine receptor A1 [7]; read-out: EC50): 5 nM; EC50 (Adenosine receptor A1 [8]; read-out: EC50): 142 nM; EC50 (Adenosine receptor A1 [8]; read-out: pEC50 (converted)): 123 nM; EC50 (Adenosine receptor A1 [9]; read-out: EC50): 22 nM; EC50 (Adenosine receptor A1 [9]; read-out: pEC50 (converted)): 20.9 nM; Ki (Adenosine receptor A1 [10]; read-out: Ki): 71 nM; Ki (Adenosine receptor A1 [10]; read-out: pKi (converted)): 42.7 nM; Emax [11]: 100%; Ratio EC50 [12]: 4.9; Emax [13]: 131%; Emax [14]: 91%; Emax [15]: 100%; Ratio EC50 [16]: 4.4
679 nM | 651 nM | 83% | 79% | 661 nM |  | Nc1sc2c(c1C(=O)c1ccc(Cl)c(Cl)c1)CCN(CCCCCCCCCOc1ccc(Nc3ncnc4c3ncn4[C@@H]3O[C@H](CO)[C@@H](O)[C@H]3O)cc1)C2 | EC50 (Adenosine receptor A1 [5]; read-out: EC50): 181 nM; EC50 (Adenosine receptor A1 [5]; read-out: pEC50 (converted)): 178 nM; EC50 (Adenosine receptor A1 [7]; read-out: EC50): 813 nM; EC50 (Adenosine receptor A1 [7]; read-out: pEC50 (converted)): 692 nM; EC50 (Adenosine receptor A1 [8]; read-out: EC50): 390 nM; EC50 (Adenosine receptor A1 [9]; read-out: EC50): 1070 nM; EC50 (Adenosine receptor A1 [9]; read-out: pEC50 (converted)): 955 nM; Emax [11]: 123%; Ratio EC50 [12]: 2.2; Emax [13]: 122%; Emax [14]: 105%; Emax [15]: 110%; Ratio EC50 [16]: 1.3
419 nM | 288 nM | 103% |  | 479 nM | 275 nM | Nc1sc2c(c1C(=O)c1ccc(Cl)c(Cl)c1)CCN(CCCCCCOc1ccc(Nc3ncnc4c3ncn4[C@@H]3O[C@H](CO)[C@@H](O)[C@H]3O)cc1)C2 | 
 |  |  | 185% |  |  | Nc1sc2c(c1C(=O)c1ccc(Cl)c(Cl)c1)CCN(CCCCCOc1ccc([N+](=O)[O-])cc1)C2 | EC50 (Adenosine receptor A1 [17]): 5200 nM
751 nM | 469 nM | 100% |  | 741 nM |  | Nc1sc2c(c1C(=O)c1ccc(Cl)c(Cl)c1)CCN(CCOc1ccc(Nc3ncnc4c3ncn4[C@@H]3O[C@H](CO)[C@@H](O)[C@H]3O)cc1)C2 | 
439 nM | 268 nM | 100% |  | 417 nM | 245 nM | Nc1sc2c(c1C(=O)c1ccc(Cl)c(Cl)c1)CCN(CCCOc1ccc(Nc3ncnc4c3ncn4[C@@H]3O[C@H](CO)[C@@H](O)[C@H]3O)cc1)C2 | 

Source: ChEMBL document CHEMBL1156209, “Hybrid ortho/allosteric ligands for the adenosine A(1) receptor” (J Med Chem, 2010)
